According to ChEMBL document CHEMBL5058577, “EUbOPEN Chemogenomics Library 2 (Multiplex)” (2022):

System: HEK-293T
Test: Multiplex assay against HEK293T
Type: toxicity, cell-based
Settings: human
Outline: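 Cells stained live at seeding with Hoechst33342, BioTracker Green Microtubule Cytoskeleton Dye, MitoTracker Red and Annexin V Alexa Fluor 680 were imaged on a CQ1 microscope at 37°C and 5% CO2 after compound addition. Their classification by CellPathfinder machine-learning gating ran from Hoechst high-intensity objects versus normal cells, to healthy, pyknosed or fragmented nuclei among normal cells, to mitotic or apoptotic among pyknosed cells. Tubulin, mitochondrial-mass and membrane-permeability phenotypes are per cents of healthy-nucleus cells.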

[1] = 12 h, 1 µM, compound concentration 1 uM, replicate 1
[2] = 12 h, 1 µM, compound concentration 1 uM, replicate 2
[3] = 12 h, 10 µM, compound concentration 10 uM, replicate 1
[4] = 12 h, 10 µM, compound concentration 10 uM, replicate 2
[5] = 24 h, 1 µM, compound concentration 1 uM, replicate 1
[6] = 24 h, 1 µM, compound concentration 1 uM, replicate 2
[7] = 24 h, 10 µM, compound concentration 10 uM, replicate 1
[8] = 24 h, 10 µM, compound concentration 10 uM, replicate 2
[9] = 48 h, 1 µM, compound concentration 1 uM, replicate 1
[10] = 48 h, 1 µM, compound concentration 1 uM, replicate 2
[11] = 48 h, 10 µM, compound concentration 10 uM, replicate 1
[12] = 48 h, 10 µM, compound concentration 10 uM, replicate 2

Structure (SMILES): O=C(NCC(=O)N1CC[C@H](N[C@H]2CC[C@@](O)(c3ccc(-c4ncccn4)cn3)CC2)C1)c1cccc(C(F)(F)F)c1 [PF-4136309]
- Population Apoptotic (%) [1]: 44%
- Population Fragmented Nuclei (%) [1]: 6%
- Population Healthy Nuclei (%) [1]: 80%
- Population Hoechst High Intensity Objects (%) [1]: 4%
- Population Membrane Permeable-Phenotype (%) [1]: 0%
- Population Mitochondria Different-Phenotype (%) [1]: 41%
- Population Mitotic Cells (%) [1]: 56%
- Population Normal (%) [1]: 95%
- Population Pyknosed Nuclei (%) [1]: 13%
- Population Tubulin-Different-Phenotype (%) [1]: 32%
- Total Cell Count [1]: 393
- Population Apoptotic (%) [2]: 34%
- Population Fragmented Nuclei (%) [2]: 5%
- Population Hoechst High Intensity Objects (%) [2]: 6%
- Population Mitochondria Different-Phenotype (%) [2]: 56%
- Population Mitotic Cells (%) [2]: 66%
- Population Normal (%) [2]: 93%
- Population Tubulin-Different-Phenotype (%) [2]: 15%
- Total Cell Count [2]: 389
- Population Apoptotic (%) [3]: 39%
- Population Fragmented Nuclei (%) [3]: 7%
- Population Healthy Nuclei (%) [3]: 76%
- Population Hoechst High Intensity Objects (%) [3]: 7%
- Population Membrane Permeable-Phenotype (%) [3]: 0%
- Population Mitochondria Different-Phenotype (%) [3]: 53%
- Population Mitotic Cells (%) [3]: 60%
- Population Normal (%) [3]: 92%
- Population Pyknosed Nuclei (%) [3]: 15%
- Population Tubulin-Different-Phenotype (%) [3]: 55%
- Total Cell Count [3]: 358
- Population Apoptotic (%) [4]: 48%
- Population Fragmented Nuclei (%) [4]: 3%
- Population Healthy Nuclei (%) [4]: 81%
- Population Hoechst High Intensity Objects (%) [4]: 6%
- Population Mitochondria Different-Phenotype (%) [4]: 75%
- Population Mitotic Cells (%) [4]: 51%
- Population Normal (%) [4]: 93%
- Population Pyknosed Nuclei (%) [4]: 14%
- Population Tubulin-Different-Phenotype (%) [4]: 45%
- Total Cell Count [4]: 295
- Population Apoptotic (%) [5]: 25%
- Population Fragmented Nuclei (%) [5]: 10%
- Population Healthy Nuclei (%) [5]: 80%
- Population Hoechst High Intensity Objects (%) [5]: 2%
- Population Membrane Permeable-Phenotype (%) [5]: 0%
- Population Mitochondria Different-Phenotype (%) [5]: 26%
- Population Mitotic Cells (%) [5]: 74%
- Population Normal (%) [5]: 97%
- Population Pyknosed Nuclei (%) [5]: 9%
- Population Tubulin-Different-Phenotype (%) [5]: 15%
- Total Cell Count [5]: 561
- Population Apoptotic (%) [6]: 39%
- Population Fragmented Nuclei (%) [6]: 8%
- Population Hoechst High Intensity Objects (%) [6]: 5%
- Population Mitochondria Different-Phenotype (%) [6]: 31%
- Population Mitotic Cells (%) [6]: 60%
- Population Normal (%) [6]: 94%
- Population Pyknosed Nuclei (%) [6]: 11%
- Population Tubulin-Different-Phenotype (%) [6]: 13%
- Total Cell Count [6]: 485
- Population Apoptotic (%) [7]: 35%
- Population Fragmented Nuclei (%) [7]: 10%
- Population Healthy Nuclei (%) [7]: 73%
- Population Hoechst High Intensity Objects (%) [7]: 7%
- Population Membrane Permeable-Phenotype (%) [7]: 1%
- Population Mitochondria Different-Phenotype (%) [7]: 39%
- Population Mitotic Cells (%) [7]: 64%
- Population Normal (%) [7]: 92%
- Population Pyknosed Nuclei (%) [7]: 16%
- Population Tubulin-Different-Phenotype (%) [7]: 36%
- Total Cell Count [7]: 450
- Population Apoptotic (%) [8]: 57%
- Population Fragmented Nuclei (%) [8]: 8%
- Population Healthy Nuclei (%) [8]: 80%
- Population Hoechst High Intensity Objects (%) [8]: 5%
- Population Membrane Permeable-Phenotype (%) [8]: 0%
- Population Mitochondria Different-Phenotype (%) [8]: 54%
- Population Mitotic Cells (%) [8]: 42%
- Population Normal (%) [8]: 94%
- Population Pyknosed Nuclei (%) [8]: 11%
- Population Tubulin-Different-Phenotype (%) [8]: 27%
- Total Cell Count [8]: 384
- Population Apoptotic (%) [9]: 18%
- Population Fragmented Nuclei (%) [9]: 16%
- Population Healthy Nuclei (%) [9]: 78%
- Population Hoechst High Intensity Objects (%) [9]: 0%
- Population Membrane Permeable-Phenotype (%) [9]: 1%
- Population Mitochondria Different-Phenotype (%) [9]: 14%
- Population Mitotic Cells (%) [9]: 81%
- Population Normal (%) [9]: 99%
- Population Pyknosed Nuclei (%) [9]: 4%
- Population Tubulin-Different-Phenotype (%) [9]: 9%
- Total Cell Count [9]: 1007
- Population Apoptotic (%) [10]: 27%
- Population Healthy Nuclei (%) [10]: 77%
- Population Hoechst High Intensity Objects (%) [10]: 2%
- Population Membrane Permeable-Phenotype (%) [10]: 0%
- Population Mitochondria Different-Phenotype (%) [10]: 16%
- Population Mitotic Cells (%) [10]: 72%
- Population Normal (%) [10]: 97%
- Population Pyknosed Nuclei (%) [10]: 5%
- Population Tubulin-Different-Phenotype (%) [10]: 11%
- Total Cell Count [10]: 907
- Population Apoptotic (%) [11]: 31%
- Population Fragmented Nuclei (%) [11]: 13%
- Population Healthy Nuclei (%) [11]: 75%
- Population Hoechst High Intensity Objects (%) [11]: 5%
- Population Membrane Permeable-Phenotype (%) [11]: 0%
- Population Mitochondria Different-Phenotype (%) [11]: 34%
- Population Mitotic Cells (%) [11]: 68%
- Population Normal (%) [11]: 94%
- Population Pyknosed Nuclei (%) [11]: 11%
- Population Tubulin-Different-Phenotype (%) [11]: 23%
- Total Cell Count [11]: 636
- Population Apoptotic (%) [12]: 43%
- Population Fragmented Nuclei (%) [12]: 11%
- Population Healthy Nuclei (%) [12]: 79%
- Population Hoechst High Intensity Objects (%) [12]: 4%
- Population Mitochondria Different-Phenotype (%) [12]: 46%
- Population Mitotic Cells (%) [12]: 56%
- Population Normal (%) [12]: 95%
- Population Pyknosed Nuclei (%) [12]: 8%
- Population Tubulin-Different-Phenotype (%) [12]: 30%
- Total Cell Count [12]: 468
